Results collected from several papers.
Each line is one published result; the experiments were not run side by side.
Cell line: A549

COc1ccccc1/C=C/CNCC(O)COc1ccc2c(c1)[nH]c1ccccc12 (stereo not shown) — IC50 (cell growth or viability; CCK-8; 72 h): 6.8 µM
Cc1c(OCC(F)(F)F)ccnc1COc1ccc(NC(=O)Nc2cc(F)cc(F)c2)cc1 — IC50 (cell growth or viability; MTT; 72 h): 7.67 µM
CCC(=O)Nc1cc(Nc2nc(N3CCc4sccc4C3)c3cccnc3n2)c(OC)cc1N1CCC(N(C)C)CC1 — IC50 (cell growth or viability; MTT): 1.25 µM
Cc1cc(=O)[nH]n1C(=O)c1ccc(-n2c(C)ccc2C)cc1 — IC50 (cell growth or viability; MTT; 72 h): 208 µM
O=C(NC(=S)NCCCNC(=S)NC(=O)c1ccc2ccccc2c1)c1ccc2ccccc2c1 — IC50 (cell growth or viability; 48 h): 2.41 µM
Oc1ncnc2cc(Nc3nc(-c4ccc(Br)cc4)cs3)ccc12 — IC50 (cell growth or viability; MTT): 22.9 µM
COc1ccc(-c2nn(-c3ccc(S(C)(=O)=O)cc3)cc2C=N/N=c2\[nH]c(-c3ccc([N+](=O)[O-])cc3)cs2)cc1 — IC50 (cell growth or viability; MTT; 48 h): 4.03 µM
O=C(CN1C(=O)/C(=C/c2ccc(Cl)cc2)SC1=S)Nc1ccccc1 — IC50 (cell growth or viability; MTT): 14.3 µM
CC1=C(O)C(=O)C=C2C1=CC=C1[C@@]2(C)CC[C@@]2(C)[C@@H]3C[C@](C)(C(=O)OCCCN4C(=O)C5C=CC=CC5C4=O)CC[C@]3(C)CC[C@]12C (stereo partly shown) — IC50 (cell growth or viability; MTT; 48 h): 3.65 µM
CCN(CC)CCn1cccc1/C=N/NC(=O)Nc1cc2c(Nc3ccc(F)c(Cl)c3)ncnc2cc1O[C@H]1CCOC1 — IC50 (cell growth or viability; MTT; 72 h): 1.59 µM
CN1C(=O)/C(=N\NC(=O)c2cc3ccccc3[nH]2)c2cc(Br)ccc21 — IC50 (cell growth or viability): 1.49 µM
C=CC(=O)Nc1cc(Nc2nc(N3CCc4sccc4C3)c3cccnc3n2)c(OC)cc1N1CCN(CC)CC1 — IC50 (cell growth or viability; MTT): 1.42 µM
NNc1nc(NCc2ccccc2)nc(Nc2ccc(Br)cc2)n1 — IC50 (cell growth or viability; SRB; 72 h): > 30 µM
CCNC(=O)NNC(=O)c1ccc(Nc2nccc(-c3ccc(Cl)cc3)n2)cc1 — IC50 (cell growth or viability; MTT; 24 h): > 40 µM
COc1cc2ncnc(Nc3ccc(F)c(Cl)c3)c2cc1NC(=O)N/N=C/c1cccn1CCN1CCN(C)CC1 — IC50 (cell growth or viability; MTT; 72 h): 2.34 µM
COCCCOc1ccnc(COc2ccc(NC(=O)Nc3ccc(F)cc3)cc2)c1C — IC50 (cell growth or viability; MTT; 72 h): 5.74 µM
Cc1ccc(NC(=O)CSc2nnc(Cn3cnc4c3c(=O)n(C)c(=O)n4C)n2-c2ccccc2)cc1C — IC50 (cell growth or viability; MTT): 198 µM
COc1cc2ncnc(Nc3ccc(F)c(Cl)c3)c2cc1NC(=O)N/N=C/c1cccn1CCN1CCCCC1 — IC50 (cell growth or viability; MTT; 72 h): 2.31 µM
COc1ccccc1/C=C/CNCC(O)COc1cccc2[nH]c3ccccc3c12 (stereo not shown) — IC50 (cell growth or viability; CCK-8; 72 h): 7.9 µM
COc1cc(C=C(C(=O)/C=C/c2ccc(OC)c(OC)c2)C(=O)/C=C/c2ccc(OC)c(OC)c2)ccc1O — IC50 (colony formation; 9 days): < 0.2 µM
CC(=O)O[C@H]1C(=O)[C@@]2(C)[C@H]([C@H](OC(=O)c3ccccc3)[C@]3(O)C[C@H](OC(=O)[C@H](O)[C@@H](NC(=O)c4ccccc4)c4ccccc4)C(C)=C1C3(C)C)[C@]1(OC(C)=O)CO[C@@H]1C[C@@H]2O — IC50 (cell growth or viability; SRB): 0.0025 µM
COc1c(C)c(OS(=O)(=O)c2ccc3ccccc3c2)c(C)c(OS(=O)(=O)c2ccc3ccccc3c2)c1C(=O)/C=C/c1ccccc1 — IC50 (cell growth or viability; SRB; 72 h): > 50 µM
